# Reference: ChEMBL document CHEMBL3414425, “Synthesis and biological evaluation of new imidazo[2,1-b][1,3,4]thiadiazole-benzimidazole derivatives” (Eur J Med Chem, 2015)
# Activity calls are given as the source filed them. No cut-off for these calls is given here.
# What was measured:
# [1] = tested on: Mycobacterium tuberculosis; assay: Antitubercular activity against Mycobacterium tuberculosis H37Rv ATCC 27294/XDR-TB incubated for 28 days by agar dilution method; assay type: functional; settings: 672 h
# Outline: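 Agar dilution: two-fold dilutions in Middlebrook 7H11 agar with OADC. Inoculum from fresh 7H11/OADC slants adjusted to 1 mg/mL wet weight in 0.05% Tween 80 saline, diluted 10^-2 (~10⁷ cfu/mL); 5 µL spotted per tube. Incubated 37 °C; MIC, lowest concentration fully inhibiting growth, read after 28 days, in triplicate.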
# Escherichia coli [2] = assay: Antibacterial activity against Escherichia coli at 1 mg/ml incubated for 18 hrs by well plate technique; assay type: functional; settings: for zone of inhibition at 1000 µg/mL: read-out: DIZ
# Outline: (§1)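 Bacteria kept on nutrient agar at 37 °C, grown statically in nutrient broth (start ~10-100 cfu/mL) at 37 °C for 18-24 h. Suspensions diluted in saline and spread on nutrient agar, then wells cut with a cork borer. Compound in DMSO at 1 or 0.5 mg/mL added to wells, 37 °C, 18 h. Inhibition zone diameter measured minus DMSO value; triplicate; streptomycin standard.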
# Escherichia coli [3] = assay: Antibacterial activity against Escherichia coli at 0.5 mg/ml incubated for 18 hrs by well plate technique; assay type: functional; settings: for zone of inhibition at 500 µg/mL: read-out: DIZ; outline: as §1
# Staphylococcus aureus [4] = assay: Antibacterial activity against Staphylococcus aureus at 1 mg/ml incubated for 18 hrs by well plate technique; assay type: functional; settings: for zone of inhibition at 1000 µg/mL: read-out: DIZ; outline: as §1
# Staphylococcus aureus [5] = assay: Antibacterial activity against Staphylococcus aureus at 0.5 mg/ml incubated for 18 hrs by well plate technique; assay type: functional; settings: for zone of inhibition at 500 µg/mL: read-out: DIZ; outline: as §1
# Pseudomonas aeruginosa [6] = assay: Antibacterial activity against Pseudomonas aeruginosa at 1 mg/ml incubated for 18 hrs by well plate technique; assay type: functional; settings: for zone of inhibition at 1000 µg/mL: read-out: DIZ; outline: as §1
# Pseudomonas aeruginosa [7] = assay: Antibacterial activity against Pseudomonas aeruginosa at 0.5 mg/ml incubated for 18 hrs by well plate technique; assay type: functional; settings: for zone of inhibition at 500 µg/mL: read-out: DIZ; outline: as §1
# Salmonella typhi [8] = assay: Antibacterial activity against Salmonella typhi at 1 mg/ml incubated for 18 hrs by well plate technique; assay type: functional; settings: for diameter of the inhibition zone (DIZ): Salmonella enterica subsp. enterica serovar Typhi; for zone of inhibition at 1000 µg/mL: Salmonella enterica, read-out: DIZ
# Outline: (§2)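 Well diffusion on nutrient agar; strains kept on nutrient agar at 37 °C, grown statically in nutrient broth 18-24 h at 37 °C, diluted in saline, 0.1 ml spread per plate. Compounds in DMSO at 1 and 0.5 mg/mL added to cork-bored wells; 18 h at 37 °C. Inhibition zone diameter measured, DMSO value subtracted; triplicate; streptomycin reference.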
# Salmonella typhi [9] = assay: Antibacterial activity against Salmonella typhi at 0.5 mg/ml incubated for 18 hrs by well plate technique; assay type: functional; settings: for diameter of the inhibition zone (DIZ): Salmonella enterica subsp. enterica serovar Typhi; for zone of inhibition at 500 µg/mL: Salmonella enterica, read-out: DIZ; outline: as §2
# Aspergillus flavus [10] = assay: Antifungal activity against Aspergillus flavus at 1 mg/ml incubated for 3 days; assay type: functional; settings: for zone of inhibition at 1000 µg/mL: 72 h, read-out: IZ
# Outline: (§3)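 Well plate method on potato dextrose agar. Fungal stock suspended in distilled water with Tween 80 and swabbed over plates. Samples in DMSO at 1 and 0.5 mg/mL added to wells, incubated 25 °C for 3 days, then scored for inhibition zones; fluconazole standard.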
# Aspergillus flavus [11] = assay: Antifungal activity against Aspergillus flavus at 0.5 mg/ml incubated for 3 days; assay type: functional; settings: for zone of inhibition at 500 µg/mL: 72 h, read-out: IZ; outline: as §3
# [12] = tested on: Chrysosporium keratinophilum; assay: Antifungal activity against Chrysosporium keratinophilum at 1 mg/ml incubated for 3 days; assay type: functional; settings: for zone of inhibition at 1000 µg/mL: 72 h, read-out: IZ; outline: as §3
# [13] = tested on: Chrysosporium keratinophilum; assay: Antifungal activity against Chrysosporium keratinophilum at 0.5 mg/ml incubated for 3 days; assay type: functional; settings: for zone of inhibition at 500 µg/mL: 72 h, read-out: IZ; outline: as §3
# Candida albicans [14] = assay: Antifungal activity against Candida albicans at 1 mg/ml incubated for 3 days; assay type: functional; settings: for zone of inhibition at 1000 µg/mL: 72 h, read-out: IZ; outline: as §3
# Candida albicans [15] = assay: Antifungal activity against Candida albicans at 0.5 mg/ml incubated for 3 days; assay type: functional; settings: for zone of inhibition at 500 µg/mL: 72 h, read-out: IZ; outline: as §3
# [16] = Antioxidant activity assessed as DPPH radical scavenging activity incubated for 10 mins by UV-visible spectrometry; assay type: physicochemical
# Outline: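 DPPH free-radical scavenging; absorbance read at 517 nm against a methanol blank. % scavenging = (A control − A sample)/A control × 100.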
# [17] = Cytotoxicity against African green monkey Vero cells assessed as growth inhibition at 62.5 ug/ml after 72 hrs by MTT assay; assay type: cell-based; settings: chlorocebus sabaeus, read-out: GI
# Outline: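 Vero cells grown in MEM + 10% FBS at 37 °C, 5% CO2. Seeded ~10,000 cells/well, 24 h to a partial monolayer. Compounds in DMSO diluted in MEM + 2% FBS (1 mg/ml stock, two-fold dilutions) for 72 h. MTT 3 h, formazan dissolved in propanol, A540. % inhibition = 100 − (mean OD test/mean OD control × 100).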
SMILES,MIC [1] [µg/mL],diameter of the inhibition zone (DIZ) (Escherichia coli [2]),diameter of the inhibition zone (DIZ) (Escherichia coli [3]),diameter of the inhibition zone (DIZ) (Staphylococcus aureus [4]),diameter of the inhibition zone (DIZ) (Salmonella typhi [8]),diameter of the inhibition zone (DIZ) (Salmonella typhi [9]),inhibition (INH) [16] [%],"inhibition at 72 h, 62.5 ug/ml [17] [%]",zone of inhibition at 1000 µg/mL (Escherichia coli [2]) [mm],zone of inhibition at 500 µg/mL (Escherichia coli [3]) [mm],zone of inhibition at 1000 µg/mL (Staphylococcus aureus [4]) [mm],zone of inhibition at 500 µg/mL (Staphylococcus aureus [5]) [mm],zone of inhibition at 1000 µg/mL (Pseudomonas aeruginosa [6]) [mm],zone of inhibition at 500 µg/mL (Pseudomonas aeruginosa [7]) [mm],zone of inhibition at 1000 µg/mL (Aspergillus flavus [10]) [mm],zone of inhibition at 500 µg/mL (Aspergillus flavus [11]) [mm],zone of inhibition at 1000 µg/mL [12] [mm],zone of inhibition at 500 µg/mL [13] [mm],zone of inhibition at 1000 µg/mL (Candida albicans [14]) [mm],zone of inhibition at 500 µg/mL (Candida albicans [15]) [mm],other results
Cc1ccc(-c2nc3sc(-c4ccc(Cl)cc4)nn3c2-c2nc3cc([N+](=O)[O-])ccc3[nH]2)cc1,6.25,inactive,inactive,inactive,inactive,inactive,26.3,8.85,–,–,–,–,–,–,–,–,–,–,–,–,diameter of the inhibition zone (DIZ) (Staphylococcus aureus [5]): inactive; diameter of the inhibition zone (DIZ) (Pseudomonas aeruginosa [6]): inactive; diameter of the inhibition zone (DIZ) (Pseudomonas aeruginosa [7]): inactive; inhibition zone (IZ) (Aspergillus flavus [10]): inactive; inhibition zone (IZ) (Aspergillus flavus [11]): inactive; inhibition zone (IZ) [12]: inactive; inhibition zone (IZ) [13]: inactive; inhibition zone (IZ) (Candida albicans [14]): inactive; inhibition zone (IZ) (Candida albicans [15]): inactive
Cc1nn2c(-c3nc4ccccc4[nH]3)c(-c3ccc(F)cc3)nc2s1,6.25,–,–,–,–,–,19.9,10.6,4,3,2,1,3,2,3,2,4,3,2,1,zone of inhibition at 1000 µg/mL (Salmonella typhi [8]): 2 mm; zone of inhibition at 500 µg/mL (Salmonella typhi [9]): 1 mm
Cc1ccc(-c2nn3c(-c4nc5cc(Cl)ccc5[nH]4)c(-c4ccc(Cl)cc4)nc3s2)cc1,3.12,–,–,–,inactive,inactive,65.7,7.4,4,2,5,3,3,2,5,2,3,1,6,4,–
Cc1ccc(-c2nc3sc(-c4ccc(Cl)cc4)nn3c2-c2nc3ccccc3[nH]2)cc1,3.12,–,–,–,–,–,45.7,12.2,5,3,4,1,4,1,5,3,5,2,4,2,zone of inhibition at 1000 µg/mL (Salmonella typhi [8]): 5 mm; zone of inhibition at 500 µg/mL (Salmonella typhi [9]): 3 mm
Cc1nn2c(-c3nc4cc(Cl)ccc4[nH]3)c(-c3ccc(Cl)cc3)nc2s1,3.12,–,–,–,–,–,78.8,7.12,4,2,3,2,4,1,3,1,5,3,4,2,zone of inhibition at 1000 µg/mL (Salmonella typhi [8]): 4 mm; zone of inhibition at 500 µg/mL (Salmonella typhi [9]): 2 mm
Cc1ccc(-c2nn3c(-c4nc5cc([N+](=O)[O-])ccc5[nH]4)c(-c4ccc(Cl)cc4)nc3s2)cc1,12.5,inactive,inactive,inactive,inactive,inactive,21.8,–,–,–,–,–,–,–,–,–,–,–,–,–,diameter of the inhibition zone (DIZ) (Staphylococcus aureus [5]): inactive; diameter of the inhibition zone (DIZ) (Pseudomonas aeruginosa [6]): inactive; diameter of the inhibition zone (DIZ) (Pseudomonas aeruginosa [7]): inactive; inhibition zone (IZ) (Aspergillus flavus [10]): inactive; inhibition zone (IZ) (Aspergillus flavus [11]): inactive; inhibition zone (IZ) [12]: inactive; inhibition zone (IZ) [13]: inactive; inhibition zone (IZ) (Candida albicans [14]): inactive; inhibition zone (IZ) (Candida albicans [15]): inactive
COc1ccc(-c2nc3sc(-c4ccc(F)cc4)nn3c2-c2nc3ccccc3[nH]2)cc1,12.5,inactive,inactive,inactive,inactive,inactive,25.4,–,–,–,–,–,–,–,–,–,–,–,–,–,diameter of the inhibition zone (DIZ) (Staphylococcus aureus [5]): inactive; diameter of the inhibition zone (DIZ) (Pseudomonas aeruginosa [6]): inactive; diameter of the inhibition zone (DIZ) (Pseudomonas aeruginosa [7]): inactive; inhibition zone (IZ) (Aspergillus flavus [10]): inactive; inhibition zone (IZ) (Aspergillus flavus [11]): inactive; inhibition zone (IZ) [12]: inactive; inhibition zone (IZ) [13]: inactive; inhibition zone (IZ) (Candida albicans [14]): inactive; inhibition zone (IZ) (Candida albicans [15]): inactive
